Data: article PMC12217772 (Nature Communications, 2025)
Values joined by “and” are separate entries in the source; they are usually repeats but may differ in a detail not shown here. Identical values can stand only once.

Columns and labels:
[1] = target: GluA2(Q) subunit of GluA2-γ2EM (rat) (UniProt P19491); assay: cryo-EM structure
CP-AMPARs = CP-AMPARs (Rattus norvegicus, UniProt P19491); assay: Whole-cell recordings, other NMDAR channel blockers on CP-AMPARs; format: cell-based; settings: for Inhibitory effect on CP-AMPARs at hundreds of micromolar concentrations: hundreds of micromolar (10 and 100 µM shown in Fig. S1), 10 mM glutamate
GluA2(Q)/γ8 = GluA2(Q)/γ8 (UniProt P19491+Q8WXS5); assay: Whole-cell patch-clamp, glutamate-induced currents, GluA2; format: cell-based, rat; settings: 500 µM memantine, 10 mM glutamate
Summary of the method: (§1)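 HEK-293T cells were transfected with GluA2(Q), GluA2(Q)/γ2 or GluA2(Q)/γ8 plus GFP, replated in NBQX medium, and recorded 24–48 h later. Whole-cell clamp at −60 mV, room temperature; CsF/CsCl/EGTA internal and NaCl/KCl/CaCl2/HEPES external, both pH 7.4. […] IC50 came from a Hill fit of steady-state inhibition; ≥3 recordings from ≥3 days.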

GluA1/γ2 = GluA1/γ2 (Homo sapiens, UniProt P42261); assay: Whole-cell patch-clamp, glutamate-induced currents, GluA1/γ2; format: cell-based
Sequence of GluA1/γ2 (P42261 19-906, species assumed): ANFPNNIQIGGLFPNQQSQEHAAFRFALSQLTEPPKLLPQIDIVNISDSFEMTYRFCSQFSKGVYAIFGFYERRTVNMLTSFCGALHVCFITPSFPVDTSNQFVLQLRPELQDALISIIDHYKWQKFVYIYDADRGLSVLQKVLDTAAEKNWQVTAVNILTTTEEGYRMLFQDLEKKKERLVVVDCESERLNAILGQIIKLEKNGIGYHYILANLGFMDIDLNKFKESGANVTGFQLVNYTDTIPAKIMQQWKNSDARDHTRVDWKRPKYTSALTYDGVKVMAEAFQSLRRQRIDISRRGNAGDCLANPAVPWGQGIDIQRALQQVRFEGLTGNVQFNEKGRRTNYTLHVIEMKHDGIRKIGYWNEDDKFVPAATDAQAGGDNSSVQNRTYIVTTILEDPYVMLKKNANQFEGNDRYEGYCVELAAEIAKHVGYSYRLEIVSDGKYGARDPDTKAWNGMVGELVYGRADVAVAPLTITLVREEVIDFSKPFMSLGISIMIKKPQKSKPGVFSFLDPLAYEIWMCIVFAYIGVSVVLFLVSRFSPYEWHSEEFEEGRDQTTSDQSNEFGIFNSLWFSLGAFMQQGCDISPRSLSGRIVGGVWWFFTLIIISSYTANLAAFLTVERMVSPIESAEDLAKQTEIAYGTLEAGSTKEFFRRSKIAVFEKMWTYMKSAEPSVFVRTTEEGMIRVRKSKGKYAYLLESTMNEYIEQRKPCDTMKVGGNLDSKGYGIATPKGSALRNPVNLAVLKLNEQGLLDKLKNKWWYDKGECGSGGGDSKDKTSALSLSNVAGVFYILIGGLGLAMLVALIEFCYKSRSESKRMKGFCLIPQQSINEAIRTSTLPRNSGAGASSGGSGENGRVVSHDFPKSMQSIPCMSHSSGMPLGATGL
Sequence of GluA1/γ2 (Q9Y698 whole entry partner, species assumed): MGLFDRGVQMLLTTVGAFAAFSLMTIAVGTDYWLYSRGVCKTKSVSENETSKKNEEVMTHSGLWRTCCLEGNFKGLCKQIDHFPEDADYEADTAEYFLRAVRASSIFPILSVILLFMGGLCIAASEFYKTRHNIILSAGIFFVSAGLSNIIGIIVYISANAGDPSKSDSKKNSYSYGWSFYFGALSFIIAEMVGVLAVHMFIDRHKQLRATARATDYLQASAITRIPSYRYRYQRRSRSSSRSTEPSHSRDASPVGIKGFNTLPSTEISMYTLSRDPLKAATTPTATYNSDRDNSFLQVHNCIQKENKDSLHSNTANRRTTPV
Summary of the method: (§2)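 HEK-293T cells at 40–50% confluency were lipofectamine-transfected with GluA1, or GluA1 plus GluA2(R), co-transfected with γ2 or γ8 and GFP. Cells were replated after 4–6 h in NBQX-containing medium and recorded 24–48 h post-transfection. […] IC50 came from a Hill fit of steady-state current inhibition versus concentration; ≥3 recordings over ≥3 days.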

GluA1-GluA2(R)/γ2 = GluA1-GluA2(R)/γ2 (UniProt P19491+P42261, Q607R); assay: Whole-cell patch-clamp, co-expression of GluA1 and GluA2; format: cell-based
Summary of the method: as §2

[2] = target: GluA2(Q) in the presence of CTZ (Rattus norvegicus, UniProt P19491); assay: Whole-cell patch-clamp, GluA2; format: cell-based; settings: 500 µM memantine, 100 μM CTZ, 10 mM glutamate
GluA2(R)/γ2 = GluA2(R)/γ2 (Rattus norvegicus, UniProt P19491, Q607R); assay: Whole-cell patch-clamp, glutamate-induced currents, CI-AMPAR GluA2; format: cell-based; settings: 10 mM glutamate
GluA1/γ8 = GluA1/γ8 (Homo sapiens, UniProt P42261); assay: Whole-cell patch-clamp, glutamate-induced currents, GluA1/γ8; format: cell-based
Sequence of GluA1/γ8 (P42261 19-906, species assumed): as the sequence (P42261 19-906, species assumed) above
Sequence of GluA1/γ8 (Q8WXS5 whole entry partner, species assumed): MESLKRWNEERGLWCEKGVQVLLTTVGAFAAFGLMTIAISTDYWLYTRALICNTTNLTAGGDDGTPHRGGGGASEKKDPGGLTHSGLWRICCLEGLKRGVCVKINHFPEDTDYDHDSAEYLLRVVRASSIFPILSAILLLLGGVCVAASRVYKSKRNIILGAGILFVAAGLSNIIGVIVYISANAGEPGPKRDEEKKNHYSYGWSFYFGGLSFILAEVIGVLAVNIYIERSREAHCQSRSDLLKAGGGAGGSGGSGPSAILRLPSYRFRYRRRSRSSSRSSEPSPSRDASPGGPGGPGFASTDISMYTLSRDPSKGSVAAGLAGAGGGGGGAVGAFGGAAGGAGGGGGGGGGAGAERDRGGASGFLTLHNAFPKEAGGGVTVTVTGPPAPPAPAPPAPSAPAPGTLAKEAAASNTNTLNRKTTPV
Summary of the method: as §2

GluA2(Q)/γ2 = GluA2(Q)/γ2 (UniProt P19491+Q9Y698, E306D/I257V/N307S/S313A); assay: Whole-cell patch-clamp, glutamate-induced currents, GluA2; format: cell-based, rat; settings: 10 mM glutamate
Summary of the method: as §1

GluA2(Q) = GluA2(Q) (Rattus norvegicus, UniProt P19491); assay: as above; format: cell-based; settings: 500 µM memantine, 10 mM glutamate, no auxiliary subunit, no CTZ
Summary of the method: as §1

Molecule: GluA2(Q) subunit of GluA2-γ2EM (from UniProt P19491-2 22-883) (receptor)
- stoichiometry N [1]: 4

Molecule: C[C@]12N[C@H](Cc3ccccc31)c1ccccc12 [MK801]
- Inhibition of CP-AMPARs in the concentration range where they inhibit NMDARs (CP-AMPARs): do not show significant inhibition
- Inhibitory effect on CP-AMPARs at hundreds of micromolar concentrations (CP-AMPARs): minimal inhibitory effect

Molecule: CC12CC3CC(C)(C1)CC(N)(C3)C2 [memantine, Memantine]
- Effect on peak and steady-state currents of GluA2(Q)/γ8 (GluA2(Q)/γ8): inhibited
- IC50 (GluA1/γ2): 15 ± 2 µM
- IC50 (GluA1-GluA2(R)/γ2): 697 ± 149 µM
- Effect on steady-state currents of GluA2(Q) with CTZ [2]: showed inhibition of the steady-state currents
- Inhibitory effect on GluA2(R)/γ2 at 500 µM (GluA2(R)/γ2; 500 µM memantine): only a minor inhibitory effect
- Inhibition of GluA2(R)/γ2 currents at saturating concentrations (GluA2(R)/γ2; saturating concentrations of memantine): only partial inhibition
- IC50 (GluA1/γ8): 10 ± 2 µM
- Effect on peak and steady-state currents of GluA2(Q)/γ2 (GluA2(Q)/γ2; 500 µM memantine): inhibited
- IC50 (GluA2(Q)/γ2; IC50 for memantine inhibition of GluA2(Q)/γ2, HEK-293 cells, steady-state current, −60 mV): 49.3 µM and 49 µM
- Inhibition of whole-cell currents of GluA2(Q) in isolation (GluA2(Q)): did not show any significant inhibition

Molecule: CNC1(c2ccccc2Cl)CCCCC1=O (stereo not drawn) [ketamine]
- Inhibition of CP-AMPARs in the concentration range where they inhibit NMDARs (CP-AMPARs): do not show significant inhibition
- Inhibitory effect on CP-AMPARs at hundreds of micromolar concentrations (CP-AMPARs): minimal inhibitory effect
